System: MS2 coat protein
Assay: apparent Kd, MS2 coat protein; higher = weaker binding; RNA-MaP array; FMN 200 µM where present
Procedure, shortened: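 The titrant was SNAP-549-labelled MS2 coat protein, run from 0.7 or 1.5 nM in doubling steps to 3 µM. It was applied to designs transcribed by stalled E. coli RNA polymerase on Illumina sequencing-chip clusters, without ligand first and then with constant ligand, in 100 mM Tris-HCl pH 7.5, 80 mM KCl, 4 mM MgCl2, BSA, DTT, yeast tRNA and Tween-20. The apparent Kd is the median of filtered per-cluster binding-curve fits, with green signal normalised to red-channel RNA signal and control-cluster median Fmax.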

[1] = designed as: ON switch for flavin mononucleotide, no ligand
[2] = ligand present: flavin mononucleotide, designed as: ON switch for flavin mononucleotide
[3] = designed as: OFF switch for flavin mononucleotide, no ligand
[4] = ligand present: flavin mononucleotide, designed as: OFF switch for flavin mononucleotide

Sequence | apparent Kd [1] | apparent Kd [2] | apparent Kd [3] | apparent Kd [4]
ACCGUAUGAACAUGAGGAUCACCCAUGUAUCCGAAAGGGAAUGAGGAUAUCGAUAGCAAAGCUAUCGAGAAGGCAUGGGACGGU | 460 nM | 434 nM | – | –
CGACGUUGGGAGAAGGAGUAAAAUACAUGAGGAUCACCCAUGUCAGGUGCUAGGAUAUCCUCGCGUGGCAGGGUCGGCCCGUGU | 97.2 nM | 32.7 nM | – | –
CGCAUGCGUAGAAUUAGCUGCUGACAGGAUAUGACAUGAGGAUCACCCAUGUGAUUUAAGAAGAGUCAGAAGGGUCACGAUGCG | – | – | 7.8 nM | 13.5 nM
GGAUUGUGAGGAUAUUAGUUGUACGUCAAUAGACGUAUAAGUGAGAAGGCACAUGAGGAUCACCCAUGUUCCUG | – | – | 22.7 nM | 80.7 nM
GGAUGAGCGAUAGGAUAUGCUGGGAUUGAAUGGGUAGAAGGAUUUCUAGUGGGAAAGACAUGAGGAUCACCCAUGUCGCGGACC | 30.3 nM | 29.4 nM | – | –
UUUUUAUAAGAGAAGGAGGACUUCAUGAGGAUCACCCAUGUGUUAGUACUUAGGAUAUUUAAUAACAUGAGGAUCACCCAUGUC | 49.4 nM | 49.2 nM | – | –
GAAGCAGAUCAGAAGGACAACGUAGUUUCUGGCUUGGUGGCCCUCGUUUGUAGGAUAUGAUCUAACAUGAGGAUCACCCAUGUG | 53.2 nM | 11.7 nM | – | –
AAUUAUUAUUGAGGAUAUCGUAUUGAAACAAUACGAGAAGGCGGAAUAAACAUGAGGAUCACCCAUGUGAGCCUGAUGCUUGUG | – | – | 17 nM | 18.7 nM
UUGAACAUAGGAUAUAGUUGUUUGUACAUGAGGAUCACCCAUGUUAGGGAUGUUUUGUUUCUAGAAGGAUGUUGAU | – | – | 170 nM | 80.3 nM
AGGAAGUGAGGAUAUGCAGUCGCUAGUAGACGCUAGCACUUGUAGAAGGCACAUGAGGAUCACCCAUGUUUAAA | – | – | 31.3 nM | 36.3 nM
GGAGACCUCACAGGAUAUGCUGGACUUUGUCCAGCAGAAGGGUGGAAACAUGAGGAUCACCCAUGUAUGGUCUCCAAAUUUAAU | 89 nM | 8.74 nM | – | –
AACUCGUCAGGAUAUGCGCGCAGUUACUACGCUUCGCAAUUGCAGAAGGGACAUGAGGAUCACCCAUGUAGAUC | – | – | 34.6 nM | 57.3 nM
UAGAAGUCAGGAUAUCCAGCUCGUCACUUGCGUGAUGAGUUGGAGAAGGGACAUGAGGAUCACCCAUGUAAAGG | – | – | 152 nM | 242 nM
AAUAUGAGCUGGUUUAAACUCAAAACAUGAGGAUCACCCAUGUAGGAUAUCAGCACGAUAAGUGCUGAGAAGGACAUCCAGCUC | – | – | 14.2 nM | 16.5 nM
AGCGUGGUCCACUUGGACGCCUACGAGGAUAUCCUGUCACAUGAGGAUCACCCAUGUAGGCACACGGAGAAGGCGUAGACUUAA | 25.8 nM | 6.8 nM | – | –
GGAUAGGACAGAGGAUAUACGUUCUAGAGAUACUAGCAAAAUUUCCUCACAUGAGGAUCACCCAUGUAGAAGGCUGUCCUAUCG | – | – | 15.1 nM | 282 nM
CGUCGGAGCAGAGGAUAUUACAUGAGGAUCACCCAUGUAUGAACCAAUAGCUGGAAACAGCAAUGUAAGAAGGCUGCUCCGACA | – | – | 12.8 nM | 198 nM
UCGUACAUUCGAGGAUAUCGGUGAUUAAUAAUACGAGAAGGCGAUUUAAGGCAUAAAGCCUUAGACAUGAGGAUCACCCAUGUA | 107 nM | 70.5 nM | – | –
AUUAUUGACGUAGGAUAUUCUUACAUGAGGAUCACCCAUGUUAUUUGGGAACUAGGAAUAUUUUAGAAGAAGGACGUUGUUAAA | 230 nM | 173 nM | – | –
CGGUGACGUGUAGGAUAUGGAGAUGGGUUUUGGCCAGAAGGACAUGAGGAUCACCCAUGUGGUAGAGGGUUGGCGGCUGCCCGU | – | – | 16.7 nM | 18.7 nM
GCCGAAGGACCCUGACGGGUCGGCUAGGAUAUACAUGAGGAUCACCCAUGUGCGGUUAUUCACGAGUAGAAGGAGCCUCGGCAA | – | – | 101 nM | 80.9 nM

Sequence | apparent Kd [1] | apparent Kd [2] | apparent Kd [3] | apparent Kd [4]
UGAUAGGACAGAGGAUAUACGUGCUAGAGAUACUAGCAAAAUUUCCUCACAUGAGGAUCACCCAUGUAGAAGGCUGUCCUAUCU | – | – | 47.8 nM | 1100 nM
AAUAUAAAAGAGCUGGAUACUCAAACAUGAGGAUCACCCAUGUAGGAUAUCAGCACGAUAAGUGCUGAGAAGGACAACCAGCUC | – | – | 14.6 nM | 15.6 nM
UCCUCGAUGUAGAAGGCCGCGUCCGGCUCACGCGGAGGAUAUACAUGAGGAUCACCCAUGUGUCUGUGCCUUAUAUGGUACGGA | – | – | 111 nM | 10.5 nM
GCUUUUAAGGGAGGAUAUUGUUACAUGAGGAUCACCCAUGUGGCGGGAUGAUAUCUUAACAGGAACGAGAAGGCCCAAACGCGA | – | – | 35.7 nM | 65.4 nM
ACUAGAUGAGGAUAUGCACAUUUUAGUGUUCCUCUAGAUUAACAUGAGGAUCACCCAUGUAGAAGGCGUCAUUU | – | – | 77 nM | 91.5 nM
UAAUUUUUGACAGGAUAUCCAUGUACAUGAGGAUCACCCAUGUAAAAGGGUAGCCUCAUCGGGCAGGAGAAGGGUCGAUAGGCG | – | – | 249 nM | 134 nM
AAGUAUAGAGGAUAUAGUAGUUACAACAUGAGGAUCACCCAUGUUCUUCAUAACGUAGUUCUAGAAGGCUGAUAAA | – | – | 183 nM | 271 nM
GGUACGCAUGUAGGAUAUCGAGCUCAAAGAGCUCGAGAAGGACAUGAGGAUCACCCAUGUCCUCACAGACAGUGAGGGCGUACC | – | – | 18 nM | 26.5 nM
CUGAUGUUAGGAUAUCAGGUUGUGCGCGAAGGCGGGCGGCAUGAGAAGGAACAUGAGGAUCACCCAUGUGACGA | – | – | 29.4 nM | 85 nM
AAAAACUCAGGAUAUAUUAUGGGACAAUGAAGGAAGAUAAAACAUGAGGAUCACCCAUGUAGAAGGGAGAAAAA | – | – | 58.5 nM | 67.5 nM
AAAUAAGUUGCAGGAUAUUAUUUUUAAUAAAUAUAAGAAGGGCAACAAACCUCACAUGAGGAUCACCCAUGUACCCAUGCAUCU | – | – | 97.8 nM | 38.4 nM
AACAGCUCGUCAGGAUAUAUUUUCCUUUUAUGUAUUUAUGUACAUGAGGAUCACCCAUGUUGUUUGUAGAAGGGACGAGCUGAA | – | – | 27.5 nM | 35.7 nM
GGAUAGGACAGAGGAUAUACGUGCUGGAGAUACUAGCAAAAUUUCCUCACAUGAGGAUCACCCAUGUAGAAGGCUGUCCUAUCG | – | – | 32.6 nM | 478 nM
UGCCGUAGAGGAUAUACAUUGAAUUUGAUUCAUGUAAAACUACAUGAGGAUCACCCAUGUAGAAGGCUAUGGCU | – | – | 17.9 nM | 34.4 nM
CCUCCGCAUUAGGAUAUCGUCACGGAAACGUGACGAGAAGGAAUGACAUGAGGAUCACCCAUGUUAACGUGAUG | – | – | 52.2 nM | 270 nM
UAUAUAUAGUAAGGAUAUGUAUUUAUUUUAUAAACAGAAGGUACUGACAUGAGGAUCACCCAUGUUUUAGUGUGGGCAUGUAGA | – | – | 89.1 nM | 128 nM
UUGCCUGCGUGUCGCCGGUUUGGACAGGAUAUCCACAUGAGGAUCACCCAUGUCUAACAAAAUACGGAGAAGGGUCCUAGCGGU | 39 nM | 6.55 nM | – | –
AUUAUAUAGGUAGGAUAUAGAAUAUUAUUUUAACAUGAGGAUCACCCAUGUAACCUUAUGUGUAGCUAGAAGGACCAUUUAUUA | – | – | 78 nM | 154 nM
AAAAAACAUGAGGAUCACCCAUGUUAGGAUAUCCUGCAGAAAAAAAAAAAAAACUGCAGGAGAAGGAGCAAGGA | – | – | 90 nM | 104 nM
UUUUAGUGAGGAUAUGUGGCUUCGAUCGUGAGAUCGAGGCUACAGAAGGCACAUGAGGAUCACCCAUGUUCCUA | – | – | 16.6 nM | 81.7 nM
GAUUCACAUGAGGAUCACCCAUGUCGUUUAAUGGGAGGAUAUACGUGGACCGUAGUCCGCGUAGAAGGCCUAAUUG | 95.1 nM | 25.6 nM | – | –
